{"source": "paper PMC6287672", "about": "(International Journal for Parasitology: Drugs and Drug …, 2018)", "assay_in_all_cases": "two-electrode voltage clamp, Xenopus oocytes", "assay_type_in_all_cases": "cell-based", "key": {"[1]": {"molecular_target": "T1, Hco-UNC-49BC (Haemonchus contortus, UniProt D6BK80, R241K)", "T1 sequence (D6BK80 22-496 R241K)": "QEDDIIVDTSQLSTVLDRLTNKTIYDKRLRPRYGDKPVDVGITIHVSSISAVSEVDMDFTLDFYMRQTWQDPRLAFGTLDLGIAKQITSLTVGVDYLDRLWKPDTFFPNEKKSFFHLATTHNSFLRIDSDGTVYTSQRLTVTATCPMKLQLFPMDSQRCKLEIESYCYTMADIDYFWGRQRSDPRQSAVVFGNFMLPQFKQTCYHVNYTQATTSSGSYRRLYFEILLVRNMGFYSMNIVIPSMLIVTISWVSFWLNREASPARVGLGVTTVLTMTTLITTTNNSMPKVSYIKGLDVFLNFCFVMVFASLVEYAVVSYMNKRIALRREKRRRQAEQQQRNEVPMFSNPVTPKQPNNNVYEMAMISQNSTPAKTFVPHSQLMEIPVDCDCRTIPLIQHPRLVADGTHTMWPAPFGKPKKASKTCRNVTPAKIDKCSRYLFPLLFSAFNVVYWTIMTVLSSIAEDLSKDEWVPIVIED", "T1 sequence (D6BJF3 22-440 partner)": "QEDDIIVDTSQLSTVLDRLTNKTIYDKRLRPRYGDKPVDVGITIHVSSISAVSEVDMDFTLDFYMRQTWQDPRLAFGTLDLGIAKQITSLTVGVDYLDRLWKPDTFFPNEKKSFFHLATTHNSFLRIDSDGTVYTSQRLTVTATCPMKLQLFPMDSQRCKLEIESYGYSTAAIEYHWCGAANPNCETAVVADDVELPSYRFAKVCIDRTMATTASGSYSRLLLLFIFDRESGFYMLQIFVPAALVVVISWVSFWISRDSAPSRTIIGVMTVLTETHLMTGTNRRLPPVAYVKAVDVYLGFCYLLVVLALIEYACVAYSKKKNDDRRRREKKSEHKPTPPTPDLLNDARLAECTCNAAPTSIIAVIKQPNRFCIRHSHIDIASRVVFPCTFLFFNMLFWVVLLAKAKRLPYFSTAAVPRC", "summary_of_the_method": "(§1)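 Oocytes from X. laevis, collagenase-treated in OR-2 (pH 7.5) for 2 h, were co-injected with wild-type or mutant hco-unc-49b cRNA plus wild-type hco-unc-49c cRNA and kept 48 h at 20ᵒC in supplemented ND96. Cells were clamped at −60 mV and GABA in ND96 was perfused, with 1–2 min ND96 washes between doses. Currents were normalised to each oocyte's maximal GABA response and fitted with a variable-slope Hill equation (≥5 oocytes, two batches).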"}, "[2]": {"molecular_target": "T2, Hco-UNC-49BC (Haemonchus contortus, UniProt D6BK80, D83C)", "T2 sequence (D6BK80 22-496 D83C)": "T1 sequence (D6BK80 22-496 R241K)", "T2 sequence (D6BJF3 22-440 partner)": "T1 sequence (D6BJF3 22-440 partner)", "summary_of_the_method": "as §1"}, "[3]": {"molecular_target": "T3, Hco-UNC-49BC (Haemonchus contortus, UniProt D6BK80, H137K)", "T3 sequence (D6BK80 22-496 H137K)": "T1 sequence (D6BK80 22-496 R241K)", "T3 sequence (D6BJF3 22-440 partner)": "T1 sequence (D6BJF3 22-440 partner)", "summary_of_the_method": "as §1"}, "[4]": {"molecular_target": "T4, Hco-UNC-49BC (Haemonchus contortus, UniProt D6BK80)", "T4 sequence (D6BK80 22-496)": "T1 sequence (D6BK80 22-496 R241K)", "T4 sequence (D6BJF3 22-440 partner)": "T1 sequence (D6BJF3 22-440 partner)", "summary_of_the_method": "as §1"}, "[5]": {"molecular_target": "T5, Hco-UNC-49BC (Haemonchus contortus, UniProt D6BK80, D83T)", "T5 sequence (D6BK80 22-496 D83T)": "T1 sequence (D6BK80 22-496 R241K)", "T5 sequence (D6BJF3 22-440 partner)": "T1 sequence (D6BJF3 22-440 partner)", "summary_of_the_method": "as §1"}, "[6]": {"molecular_target": "T6, Hco-UNC-49BC (Haemonchus contortus, UniProt D6BK80, D83E)", "T6 sequence (D6BK80 22-496 D83E)": "T1 sequence (D6BK80 22-496 R241K)", "T6 sequence (D6BJF3 22-440 partner)": "T1 sequence (D6BJF3 22-440 partner)", "summary_of_the_method": "as §1"}, "[7]": {"molecular_target": "T7, Hco-UNC-49BC (Haemonchus contortus, UniProt D6BK80, E131A)", "T7 sequence (D6BK80 22-496 E131A)": "T1 sequence (D6BK80 22-496 R241K)", "T7 sequence (D6BJF3 22-440 partner)": "T1 sequence (D6BJF3 22-440 partner)", "summary_of_the_method": "as §1"}, "[8]": {"molecular_target": "T8, Hco-UNC-49BC (Haemonchus contortus, UniProt D6BK80, R159A)", "T8 sequence (D6BK80 22-496 R159A)": "T1 sequence (D6BK80 22-496 R241K)", "T8 sequence (D6BJF3 22-440 partner)": "T1 sequence (D6BJF3 22-440 partner)", "summary_of_the_method": "as §1"}, "[9]": {"molecular_target": "T9, Hco-UNC-49BC (Haemonchus contortus, UniProt D6BK80, H137A)", "T9 sequence (D6BK80 22-496 H137A)": "T1 sequence (D6BK80 22-496 R241K)", "T9 sequence (D6BJF3 22-440 partner)": "T1 sequence (D6BJF3 22-440 partner)", "summary_of_the_method": "as §1"}, "[10]": {"molecular_target": "T10, Hco-UNC-49BC (Haemonchus contortus, UniProt D6BK80, R241A)", "T10 sequence (D6BK80 22-496 R241A)": "T1 sequence (D6BK80 22-496 R241K)", "T10 sequence (D6BJF3 22-440 partner)": "T1 sequence (D6BJF3 22-440 partner)", "summary_of_the_method": "as §1"}, "[11]": {"molecular_target": "T11, Hco-UNC-49BC (Haemonchus contortus, UniProt D6BK80, D83N)", "T11 sequence (D6BK80 22-496 D83N)": "T1 sequence (D6BK80 22-496 R241K)", "T11 sequence (D6BJF3 22-440 partner)": "T1 sequence (D6BJF3 22-440 partner)", "summary_of_the_method": "as §1"}}, "data": [{"smiles": "NCCCC(=O)O", "note": "[GABA]", "values": [{"measurement": "EC50", "setting": "[1]", "result": "3.79 ± 0.435", "unit": "mM"}, {"measurement": "EC50", "setting": "[2]", "result": "454 ± 47", "unit": "µM"}, {"measurement": "EC50", "setting": "[3]", "result": "4.17 ± 0.745", "unit": "mM"}, {"measurement": "EC50", "setting": "[4]", "result": "68 ± 17", "unit": "µM"}, {"measurement": "EC50", "setting": "[5]", "result": "520 ± 34", "unit": "µM"}, {"measurement": "EC50", "setting": "[6]", "result": "276 ± 37", "unit": "µM"}, {"measurement": "EC50", "setting": "[7]", "result": "219 ± 21", "unit": "µM"}, {"measurement": "EC50", "setting": "[8]", "result": "5.47 ± 0.396", "unit": "mM"}, {"measurement": "EC50", "setting": "[9]", "result": "2.17 ± 0.173", "unit": "mM"}, {"measurement": "EC50", "setting": "[10]", "result": "5.17 ± 0.473", "unit": "mM"}, {"measurement": "EC50", "setting": "[11]", "result": "342 ± 30", "unit": "µM"}]}]}
